ChEMBL document CHEMBL5036342, “Indomethacin-based PROTACs as pan-coronavirus antiviral agents” (Eur J Med Chem, 2021)

Tests used:
[1] = Selectivity index, ratio of CC50 for cytotoxicity against African green monkey Vero E6 cells to EC50 for antiviral activity against SARS-COV2/NL/2020 infected in African green monkey Vero E6 cells; assay type: toxicity, cell-based, Vero C1008; conditions: read-out: Ratio CC50/EC50
Vero C1008 = assay: Cytotoxicity against African green monkey Vero E6 cells assessed as reduction of cell viability measured after 72 hrs by MTT assay; assay type: cell-based; conditions: chlorocebus sabaeus, vero c1008, 72 h
Procedure, shortened: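 Uninfected Vero E6 cells were exposed to compound for 72 h and viability read by MTT. CC50 is the concentration reducing viability by 50%.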

[2] = Selectivity index, ratio of CC50 for cytotoxicity against African green monkey Vero E6 cells to EC50 for antiviral activity against SARS-COV2/Padova/2020 infected in African green monkey Vero E6 cells; assay type: toxicity, cell-based, Vero C1008; conditions: read-out: Ratio CC50/EC50
SARS-CoV-2 [3] = assay: Antiviral activity against SARS-CoV-2/NL/2020 infected in African green monkey Vero E6 cells assessed as inhibition of plaque formation measured after 3 days by Plaque reduction assay; assay type: functional, organism-based; conditions: Severe acute respiratory syndrome coronavirus 2, NL/2020, Vero C1008, 72 h
SARS-CoV-2 [4] = assay: Antiviral activity against SARS-COV2/Padova/2020 infected in African green monkey Vero E6 cells assessed as inhibition of plaque formation measured after 3 days by Plaque reduction assay; assay type: functional, organism-based; conditions: Severe acute respiratory syndrome coronavirus 2, Padova/2020, Vero C1008, 72 h
Human coronavirus OC43 = assay: Antiviral activity against Human coronavirus OC43 infected in human MRC5 cells assessed as inhibition of plaque formation measured after 3 days by Plaque reduction assay; assay type: functional, cell-based; conditions: Betacoronavirus 1, MRC5, 72 h
Procedure, shortened: (§1)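 MRC-5 cells were seeded at 6×10^4 per well and infected the next day with 80 PFU per well. After the inoculum was removed, the overlay held graded compound concentrations, 3% FBS and 0.6% methylcellulose. Monolayers were fixed and stained after 3 days, and plaques counted. EC50 is the concentration giving 50% plaque inhibition, with 95% profile-likelihood CI. n = 3 independent experiments in duplicate.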

MRC5 = assay: Cytotoxicity against human MRC5 cells assessed as reduction in cell viability measured after 72 hrs by MTT assay; assay type: cell-based; conditions: mrc5, 72 h
Procedure, shortened: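 MRC-5 cells were exposed to compound for 72 h and viability read by MTT. CC50 is the concentration reducing viability by 50%.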

Human coronavirus 229E = assay: Antiviral activity against Human coronavirus 229E infected in human MRC5 cells assessed as inhibition of plaque formation measured after 3 days by Plaque reduction assay; assay type: functional, organism-based; conditions: MRC5, 72 h; procedure, shortened: as §1
[5] = Cytotoxicity against African green monkey Vero E6 cells infected with SARS-CoV-2 assessed as reduction of cell viability measured after 48 hrs by MTT assay; assay type: cell-based, Vero C1008; conditions: chlorocebus sabaeus
SARS-CoV-2 [6] = assay: Antiviral activity against SARS-CoV-2 infected in African green monkey Vero E6 cells assessed as reduction in virus induced cytopathic effect measured after 4 days by MTT assay; assay type: functional, organism-based; conditions: Severe acute respiratory syndrome coronavirus 2, Vero C1008, 96 h
SARS-CoV = assay: Antiviral activity against SARS-CoV infected in African green monkey Vero E6 cells assessed as inhibition of viral replication; assay type: functional, organism-based; conditions: Severe acute respiratory syndrome-related coronavirus, Vero C1008
Canine coronavirus = assay: Antiviral activity against Canine coronavirus infected in dog A-72 cells assessed as inhibition of viral replication; assay type: functional, cell-based; conditions: Alphacoronavirus 1, A-72

## COc1ccc2c(c1)c(CC(=O)NCCCCC(=O)N[C@H](C(=O)N1C[C@H](O)C[C@H]1C(=O)N[C@@H](C)c1ccc(-c3scnc3C)cc1)C(C)(C)C)c(C)n2C(=O)c1ccc(Cl)cc1
[1]
  selectivity ratio: > 4
Vero C1008
  CC50: > 200 µM
[2]
  selectivity ratio: > 4
SARS-CoV-2 [3]
  EC50: > 50 µM
SARS-CoV-2 [4]
  EC50: > 50 µM

## COc1ccc2c(c1)c(CC(=O)NCCCCCCC(=O)N[C@H](C(=O)N1C[C@H](O)C[C@H]1C(=O)N[C@@H](C)c1ccc(-c3scnc3C)cc1)C(C)(C)C)c(C)n2C(=O)c1ccc(Cl)cc1
[1]
  selectivity ratio: > 11
Vero C1008
  CC50: > 200 µM
Human coronavirus OC43
  EC50: 4.7 µM
MRC5
  CC50: > 250 µM
[2]
  selectivity ratio: > 8
SARS-CoV-2 [3]
  EC50: 18.1 µM
SARS-CoV-2 [4]
  EC50: 25.4 µM
Human coronavirus 229E
  EC50: 36.5 µM

## CCC(CC)COC(=O)[C@H](C)N[P@](=O)(OC[C@H]1O[C@@](C#N)(c2ccc3c(N)ncnn23)[C@H](O)[C@@H]1O)Oc1ccccc1 [REMDESIVIR]
[1]
  selectivity ratio: 2490
Vero C1008
  CC50: 373 µM
[2]
  selectivity ratio: 1490
SARS-CoV-2 [3]
  EC50: 0.15 µM
SARS-CoV-2 [4]
  EC50: 0.25 µM

## COc1ccc2c(c1)c(CC(=O)O)c(C)n2C(=O)c1ccc(Cl)cc1 [INDOMETHACIN]
[1]
  selectivity ratio: > 5
Vero C1008
  CC50: > 500 µM
[5]
  CC50 at 48 h: > 100 µM
SARS-CoV-2 [6]
  EC50: > 400 µM
SARS-CoV
  IC50: 50 µM
Canine coronavirus
  IC50: 5 µM
Canine coronavirus; read-out: LD50 (the source's name)
  LC50: 550 µM
SARS-CoV-2 [3]
  EC50: 94.9 µM

## COc1ccc2c(c1)c(CC(=O)NCCN1CCN(C(=O)CCC(=O)N[C@H](C(=O)N3C[C@H](O)C[C@H]3C(=O)N[C@@H](C)c3ccc(-c4scnc4C)cc3)C(C)(C)C)CC1)c(C)n2C(=O)c1ccc(Cl)cc1
[1]
  selectivity ratio: > 12
Vero C1008
  CC50: > 250 µM
Human coronavirus OC43
  EC50: 2.5 µM
MRC5
  CC50: 238 µM
[2]
  selectivity ratio: > 8
SARS-CoV-2 [3]
  EC50: 21.5 µM
SARS-CoV-2 [4]
  EC50: 29.8 µM
Human coronavirus 229E
  EC50: 3.2 µM

## COc1ccc2c(c1)c(CC(=O)NCCOCCOCC(=O)N[C@H](C(=O)N1C[C@H](O)C[C@H]1C(=O)N[C@@H](C)c1ccc(-c3scnc3C)cc1)C(C)(C)C)c(C)n2C(=O)c1ccc(Cl)cc1
[1]
  selectivity ratio: > 4
Vero C1008
  CC50: > 200 µM
[2]
  selectivity ratio: > 4
SARS-CoV-2 [3]
  EC50: > 50 µM
SARS-CoV-2 [4]
  EC50: > 50 µM
